Columns and labels:
CD4 on 3.L2 T cells = test: Adhesion frequency assay for direct CD4 binding; parameters: species or system mouse; conditions: MCC:I-E^k at >4,000 molecules/μm^2; contact 5s; n≥3 cell pairs, 50 contacts each
Method in brief: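 3.L2 T cells, negatively selected from 6–8-week mouse spleens, were brought by micropipette into repeated 5-s contacts with human RBCs. The RBCs were biotinylated, streptavidin-linked and coated with noncognate MCC:I-E^k at >4,000 molecules/μm². Site densities came from PE-antibody flow cytometry against standard beads. Adhesion was scored from RBC membrane deflection on retraction, with frequency taken from 50 contacts per cell pair.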

[1] = system: 3.L2 TCR on CD8^+ 3.L2 T cells; test: BFP force-clamp bond lifetime assay, CD8+ 3.L2 T cells; type: binding, mouse; conditions: for Bond lifetime versus force / Bond type under force: force-clamp, 5-40 pN, CD8+ 3.L2 T cells; for Bond type under force: >300 lifetime events per ligand; for Force at maximum ratio of bond lifetime of Hb to that of the peptide: ratio bond lifetime Hb/peptide vs force (Fig. 6B)
Method in brief: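 Biomembrane force probe force-clamp used beads carrying streptavidin-maleimide and subsaturating biotinylated pMHC-II. Each bond was loaded to a preset force and held constant until it dissociated. pMHC density was adjusted to keep adhesion frequency <20%, for […] single bonds. >300 lifetimes per ligand were taken over 5-40pN, in 5-7 bins. The Hb/peptide lifetime ratio was calculated from the force versus lifetime data.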

3.L2 TCR T-cell response = conditions: relative activity of well-characterized ligands; ref [6], [36]; cited from earlier work
3.L2 TCR = conditions: 3D SPR; ref [6]; cited from earlier work
[2] = system: 3.L2 TCR on CD4^+ 3.L2 T cells; test: Micropipette adhesion frequency assay, CD4+ 3.L2 T cells; type: binding, mouse; conditions: T cells treated with anti-CD4 GK1.5, 20 μg/ml
Method in brief: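 T cells were incubated 30min at 4°C with 20μg/ml anti-CD4 GK1.5, then tested with the same antibody present. Micropipette contacts were made with pMHC-coated RBCs, and adhesion frequency counted from 50 contacts per cell pair over a range of contact times. A least-squares fit to the probabilistic kinetic equation, using measured TCR and pMHC densities, gave AcKa and koff. On-rate = AcKa × koff.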

3.L2 TCR on T cells = test: Thermal fluctuation assay; type: binding, mouse; conditions: T cells treated with anti-CD4 GK1.5; zero force
Method in brief: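 Cells were pretreated 30min at 4°C with 20μg/ml anti-CD4 GK1.5, and the antibody was kept in the chamber during measurement. A biomembrane force probe bead bearing subsaturating biotinylated pMHC-II contacted the T cell. Bond lifetime ran from reduction to resumption of bead thermal fluctuations. koff was taken from the negative slope of ln(events with lifetime > t_b) versus t_b.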

[3] = target: CD4 (mouse (endogenous in 3.L2 transgenic mouse T cells)) (UniProt P06332); test: micropipette adhesion frequency assay
UniProt P06332, sequence (P06332 27-457): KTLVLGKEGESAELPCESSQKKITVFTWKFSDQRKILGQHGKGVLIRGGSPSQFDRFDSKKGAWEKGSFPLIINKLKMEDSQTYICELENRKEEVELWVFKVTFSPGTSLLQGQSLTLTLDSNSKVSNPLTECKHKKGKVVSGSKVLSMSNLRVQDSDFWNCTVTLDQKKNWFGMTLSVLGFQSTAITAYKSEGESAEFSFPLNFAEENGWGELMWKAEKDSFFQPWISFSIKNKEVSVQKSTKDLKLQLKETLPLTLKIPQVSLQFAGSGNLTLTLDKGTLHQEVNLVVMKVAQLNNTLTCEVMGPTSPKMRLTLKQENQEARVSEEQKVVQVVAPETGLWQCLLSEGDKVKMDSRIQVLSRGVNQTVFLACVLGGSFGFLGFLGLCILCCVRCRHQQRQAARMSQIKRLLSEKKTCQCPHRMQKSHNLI

| Substance | Bond lifetime versus force [1] | Bond type under force [1] | Force at maximum ratio of bond lifetime of Hb to that of the peptide [1] | Classification of Ligand (3.L2 TCR T-cell response) | other results |
| --- | --- | --- | --- | --- | --- |
| ANERADLIAYLKQATK [MCC] |  |  |  |  | Adhesion frequency Pa, noncognate pMHC-II, very high site density (CD4 on 3.L2 T cells): < 5% |
| GKKVITAFAEGLK [A72] | decreases monotonically with increasing force | slip-only bonds | 10-15 pN | Weak antagonist | Detectability by SPR (earlier work) (3.L2 TCR): not previously detectable using SPR |
| GKKVITAFIEGLK [I72] | decreases monotonically with increasing force | slip-only bonds | 10-15 pN | Antagonist |  |
| GKKVITAFNEGLK [Hb] |  | catch-slip bonds |  | Agonist | Effective 2D on-rate, Ackon, with CD4 blocking ([2]; calculated as AcKa × koff): 3.16 ± 0.42 × 10^−4 μm^4s^−1; 2D off-rate, koff (adhesion frequency assay)**, with CD4 blocking ([2]; zero force): 1.89 ± 0.31 s⁻¹; 2D off-rate, koff (thermal fluctuation assay)*, with CD4 blocking (3.L2 TCR on T cells): 1.41 ± 0.17 s⁻¹ |
| GKKVITAFTEGLK [T72] |  | catch-slip bonds |  | Weak agonist |  |
| moth cytochrome c (MCC) peptide 88-103 bound to I-E^k (peptide-MHC) |  |  |  |  | adhesion frequency [3]: < 5% |

— paper PMC4592802 (Journal of immunology (Baltimore, Md. : 1950), 2015)
